# Reference: PubChem BioAssay
# Active and inactive are the calls of the source.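 The calls were made as follows, unless noted: active = GFP response above 150% of the DMSO level; inconclusive = fewer than 70 events counted for a yeast strain; inactive = the rest.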
# Experiments:
# [1] = RPL19A-GFP modulators, yeast TOR pathway, confirmation, cell-based, S. cerevisiae, flow cytometry, cherry picks, mother/daughter gates (AID 2270;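 active = GFP response below 50% of the DMSO control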); conditions: S. cerevisiae RPL19A-GFP strain, 3 h, at 10 µM, stronger effect = lower value, 100 = same GFP as DMSO wells
# [2] = LAP4-GFP expression modulators in yeast, confirmation, cell-based, cherry picks, flow cytometry, mother/daughter gates (AID 2271;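 active = GFP response above 150% of the DMSO control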;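 also: ratio of sample to DMSO plate mean so 100% equals DMSO level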); conditions: S. cerevisiae LAP4-GFP strain, 3 h, at 10 µM, stronger effect = higher value, 100 means same as DMSO control
# Procedure, shortened: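 System: GFP-fusion yeast strain; Incubation: compound exposure 3 h at 30 °C, end-over-end rotation; Measured by: GFP by flow cytometry; Read-out: median GFP fluorescence as percent of plate-mean DMSO wells; Medium: synthetic complete (SC) yeast growth medium; Compound: single test-compound dose, 10 µM final; Benchmarks: DMSO-only negative wells, rapamycin 400 ng/mL positive wells.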
# [3] = modulators of MEP2-GFP levels in yeast, confirmation, S. cerevisiae, flow cytometry GFP, cherry picks (AID 2272;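 active = GFP response above 150% of the DMSO control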;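 also: ratio of well signal to plate DMSO mean so 100% equals DMSO level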); conditions: S. cerevisiae MEP2-GFP strain, 3 h, at 10 µM, stronger effect = higher value
# [4] = AGP1-GFP expression modulators, hit retest, confirmation, cell-based, flow cytometry, S. cerevisiae, cherry picks (AID 2273);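 also: median GFP channel fluorescence over the whole cell population gate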; conditions: S. cerevisiae AGP1-GFP strain, 3 h, at 10 µM
# [5] = modulators of CIT2-GFP expression in yeast, confirmation, S. cerevisiae, GFP fusion, cherry picks, mother/daughter gates (AID 2274); conditions: S. cerevisiae CIT2-GFP strain, flow cytometry, 3 h, at 10 µM, stronger effect = higher value
# [6] = measured here: daughter cell gate
# [7] = measured here: mother cell gate
# [8] = measured here: daughter cell gate response
# [9] = measured here: mother cell gate response
Structure (SMILES),GFP response vs DMSO [1],"GFP response vs DMSO [1, 6] [%]","GFP response vs DMSO [1, 7] [%]",GFP response relative to DMSO [2],"GFP response relative to DMSO [2, 8] [%]","GFP response relative to DMSO [2, 9] [%]",GFP response vs DMSO [3],"GFP response, % of DMSO [4]","GFP response, % of DMSO [5]","GFP response, % of DMSO [5, 6] [%]","GFP response, % of DMSO [5, 7] [%]"
O=C(N/N=C/c1c(Cl)cccc1Cl)c1ccc(F)cc1,95% (inactive),96.1,95.7,105% (inactive),102,105,96.8% (inactive),97.1% (inactive),103% (inactive),103,102
COC(=O)Cn1cc(/C=C/[N+](=O)[O-])c2ccccc21,101% (inactive),103,100,145% (inactive),146,145,101% (inactive),103% (inactive),106% (inactive),108,103
COc1ccc(/C=C/C(=O)c2ccccc2O)cc1,96.8% (inactive),96.7,98.8,102% (inactive),99.3,99.5,102% (inactive),102% (inactive),99.3% (inactive),100,98
COc1ccc(N2C(=O)C(Cl)=C(Oc3cccc(OC)c3)C2=O)cc1,90.9% (inactive),76.4,79.9,218% (active),203,227,105% (inactive),110% (inactive),98.4% (inactive),93.7,80.8
Cc1c(NC2=C(Cl)C(=O)N(c3ccccc3)C2=O)c(=O)n(-c2ccccc2)n1C,93.5% (inactive),97.3,95.2,97.7% (inactive),104,99.5,99.5% (inactive),103% (inactive),104% (inactive),108,96.8
COc1ccc(N2CCN(C(=O)c3ccc(C)cc3Cl)CC2)cc1,101% (inactive),98.1,102,97.4% (inactive),98.7,99.3,104% (inactive),95.9% (inactive),92.6% (inactive),93.2,92.3
C/C(=N\NC(=O)c1cccc(Br)c1)c1ccc(Br)cc1,96.7% (inactive),98.7,95,106% (inactive),97.5,107,103% (inactive),98.8% (inactive),98.6% (inactive),101,98.2
CC(C)C(=O)Nc1ccc(NC(=O)c2cc3ccccc3o2)cc1,99.6% (inactive),100,98.6,102% (inactive),101,102,99.3% (inactive),99.1% (inactive),100% (inactive),97.6,100
Cc1ccc(C2CC(c3cccs3)=NN2S(=O)(=O)c2ccc(C)cc2)cc1 (configuration not stated),101% (inactive),100,102,98.2% (inactive),97.5,97.3,109% (inactive),99% (inactive),98.8% (inactive),97.4,98.1
COc1ccc(OC)c(C2C(C(=O)Nc3nc4ccccc4s3)=C(C)NC3=C2C(=O)CCC3)c1 (configuration not stated),102% (inactive),78.4,78.4,102% (inactive),86.4,82.9,109% (inactive),103% (inactive),103% (inactive),85,83.7
CC(=O)c1ccc(N2CCN(C(=O)c3ccc(Br)cc3)CC2)c(F)c1,111% (inactive),95.4,110,160% (active),117,160,117% (inactive),115% (inactive),111% (inactive),88.1,104
COc1ccccc1-c1nnc(NC(=O)c2ccc(S(=O)(=O)N3CCCC3)cc2)o1,102% (inactive),101,104,96.2% (inactive),98.7,97.2,102% (inactive),98% (inactive),107% (inactive),105,107
Cc1ccc(S(=O)(=O)N2CCCC2C(=O)OCc2ccco2)cc1 (configuration not stated),103% (inactive),103,103,89% (inactive),92.5,92.1,107% (inactive),97.6% (inactive),112% (inactive),111,112
O=C(OCC(=O)N1CCN(C(=O)c2ccco2)CC1)c1cc(-c2cccc(Br)c2)nc2ccccc12,80.3% (inactive),75.5,76.9,139% (inactive),117,144,125% (inactive),127% (inactive),128% (inactive),114,125
CCOC(=O)C(=CNNc1ccccc1)C(=O)OCC,106% (inactive),105,105,136% (inactive),133,140,113% (inactive),102% (inactive),103% (inactive),101,103
O=C(O)CCc1ccc(-c2ccc(Cl)cc2)o1,99% (inactive),91.7,97.2,138% (inactive),128,140,99% (inactive),85.4% (inactive),94.4% (inactive),88.4,94.4
Cc1ccn2c(NC3CCCCC3)c(C)nc2c1,99.4% (inactive),100,99.6,95.7% (inactive),95.9,96.2,99% (inactive),99% (inactive),98.8% (inactive),101,96.8
COc1ccc(CCNc2nc(-c3sc(C)nc3C)cs2)cc1OC,96.6% (inactive),97.6,95.4,106% (inactive),104,105,102% (inactive),93.7% (inactive),101% (inactive),103,99.7
O=C(COC(=O)c1n[nH]c2ccccc12)c1ccc(F)c(F)c1,97.1% (inactive),98.7,96.3,104% (inactive),97.5,106,103% (inactive),97% (inactive),98.6% (inactive),101,98.2
Cc1ccc(C(C(=O)NC2CCCCC2)N(CCCN2CCOCC2)C(=O)c2snc(C(N)=O)c2N)cc1 (configuration not stated),101% (inactive),102,102,105% (inactive),102,104,99.5% (inactive),104% (inactive),102% (inactive),98.3,103
CN(C(=O)c1ccccc1Cl)c1ccccc1,100% (inactive),100,98.8,94.1% (inactive),96,93.4,97.2% (inactive),103% (inactive),101% (inactive),103,102
CCN(CC)C(=O)c1ccc(-c2cccs2)s1,95.4% (inactive),94.6,96.4,107% (inactive),106,108,94.1% (inactive),99.9% (inactive),98.3% (inactive),97.2,97.3
COc1ccc(N2C(=O)C(Cl)=C(Nc3c(C)n(C)n(-c4ccccc4)c3=O)C2=O)cc1,102% (inactive),106,101,100% (inactive),101,101,99.5% (inactive),89% (inactive),92.1% (inactive),87.2,87.5
Clc1cccc(Cn2ncc3ccccc32)c1,95% (inactive),95.1,94.9,103% (inactive),102,103,92% (inactive),94.1% (inactive),95.5% (inactive),95.4,95
O=C(CNC(=O)c1ccncc1)N/N=C/c1cccc([N+](=O)[O-])c1,99.2% (inactive),98.6,99.4,97.9% (inactive),97.6,98.3,105% (inactive),94.7% (inactive),99.7% (inactive),101,99.7
O=C(CCCCCN1C(=O)c2cccc3cccc(c23)C1=O)N1CCOCC1,102% (inactive),101,102,102% (inactive),101,103,99% (inactive),99.8% (inactive),103% (inactive),101,103
O=S(=O)(c1ccccc1)c1ncc(C(F)(F)F)cc1O,96.5% (inactive),98.4,94.8,97.7% (inactive),97.5,99.5,110% (inactive),104% (inactive),101% (inactive),99.3,102
